From ChEMBL document CHEMBL3992509, “Discovery of a Highly Potent, Selective, and Metabolically Stable Inhibitor of Receptor-Interacting Protein 1 (RIP1) for the Treatment of Systemic Inflammatory Response Syndrome” (J Med Chem, 2017)
Activity calls are given as the source filed them. No cut-off for these calls is given here.

Key:
[1] = target: Receptor-interacting serine/threonine-protein kinase 3 (Homo sapiens) (UniProt Q9Y572); experiment: Inhibition of TNFalpha/z-VAD-FMK-induced RIP3 phosphorylation at Ser-227 residue in human HT-29 cells by Western blot method; type: cell-based
Mus musculus [2] = experiment: (§1) Protection against TNFalpha-induced myocardium damage in C57BL/6J mouse at 0.3 to 3 mg/kg, ip pretreated for 17 mins followed by TNFalpha injection and subsequent compound treatment once in every 12 hrs measured 24 hrs post TNFalpha injection by hematoxylin and eosin staining based assay; type: functional, organism-based
How it was run: (§2)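 Mice given mTNFα IV; compound 0.3, 1, 3 mg/kg IP 17 min before and every 12 h. Killed 24 h post-TNFα. Organs fixed 24 h in 10% neutral buffered formalin, paraffin-embedded, 5-μm sections, H&E stained; ×200, at least three mice each.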

[3] = Apparent permeability from basolateral to apical side in MDCK cells harboring MDR1; type: ADME, cell-based, Canis lupus familiaris; settings: dog
How it was run: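 Permeability measured in MDCK-MDR1 cell monolayers in both directions, apical-to-basolateral and basolateral-to-apical; efflux ratio derived from the two Papp values.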

[4] = Bioavailability in C57BL/6J mouse at 10 mg/kg, ip by LC-MS/MS analysis; type: ADME, organism-based; settings: in vivo
How it was run: (§3)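 C57BL/6 mice (n = 3) dosed IV, IP or PO; blood sampled by eye puncture at various time points; plasma levels by LC-MS/MS; parameters from individual animal data by non-compartmental analysis.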

[5] = target: T1, Receptor-interacting serine/threonine-protein kinase 1 (Homo sapiens) (UniProt Q13546); experiment: Inhibition of TNFalpha/z-VAD-FMK-induced RIP1 phosphorylation in human HT-29 cells by Western blot method; type: cell-based
T1 sequence (whole entry): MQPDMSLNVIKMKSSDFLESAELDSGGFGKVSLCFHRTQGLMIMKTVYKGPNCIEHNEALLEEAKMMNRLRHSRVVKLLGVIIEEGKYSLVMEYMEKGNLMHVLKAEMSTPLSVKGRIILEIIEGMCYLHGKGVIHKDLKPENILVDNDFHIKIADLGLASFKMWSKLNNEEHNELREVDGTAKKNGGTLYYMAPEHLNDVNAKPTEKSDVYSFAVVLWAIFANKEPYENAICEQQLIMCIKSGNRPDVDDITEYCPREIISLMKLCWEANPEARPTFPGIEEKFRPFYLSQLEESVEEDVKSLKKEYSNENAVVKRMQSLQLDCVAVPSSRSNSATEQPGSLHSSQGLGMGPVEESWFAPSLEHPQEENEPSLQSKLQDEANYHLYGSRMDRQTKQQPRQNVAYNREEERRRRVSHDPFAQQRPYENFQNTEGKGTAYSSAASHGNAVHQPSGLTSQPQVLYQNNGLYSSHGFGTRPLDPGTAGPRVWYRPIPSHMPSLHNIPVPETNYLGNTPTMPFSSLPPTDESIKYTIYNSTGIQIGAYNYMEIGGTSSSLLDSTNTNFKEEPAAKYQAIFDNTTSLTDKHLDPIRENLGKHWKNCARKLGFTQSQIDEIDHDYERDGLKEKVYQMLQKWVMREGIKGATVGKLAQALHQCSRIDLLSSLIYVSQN

[6] = Oral bioavailability in C57BL/6J mouse at 10 mg/kg by LC-MS/MS analysis; type: ADME, organism-based; settings: in vivo; how it was run: as §3
Mus musculus [7] = experiment: Protection against TNFalpha-induced multiorgan damage in C57BL/6J mouse assessed as serum LDH level at 0.3 to 3 mg/kg, ip pretreated for 17 mins followed by TNFalpha injection and subsequent compound treatment once in every 12 hrs measured 24 hrs post TNFalpha injection; type: functional, organism-based
How it was run: (§4)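 C57BL/6 mice given 4 μg mTNFα (~0.18 mg/kg) IV. Compound 0.3, 1, 3 mg/kg IP 17 min before and then every 12 h; vehicle controls. Blood taken 12 h and 24 h after TNFα. Assays: IL-6 and IL-1β; serum LDH, CK, AST, creatinine, BUN, amylase.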

Mus musculus [8] = experiment: as §1, with “thymus” for “myocardium”, “mouse assessed as reduction in macrophages infiltration” for “mouse”; type: functional, organism-based; how it was run: as §2
Brain = experiment: Drug uptake in C57BL/6J mouse brain at 20 mg/kg, iv after 2 hrs by LC-MS/MS analysis; type: ADME, organism-based; settings: in vivo
Mus musculus [9] = experiment: Protection against TNFalpha-induced mortality in C57BL/6J mouse assessed as survival rate at 3 mg/kg, ip pretreated for 17 mins followed by TNFalpha injection and subsequent compound treatment once in every 12 hrs measured every 30 mins up to 60 hrs post TNFalpha injection during compound dosing (reference value: 50%); type: functional
Mus musculus [10] = experiment: Protection against TNFalpha-induced multiorgan damage in C57BL/6J mouse assessed as serum creatinine level at 0.3 to 3 mg/kg, ip pretreated for 17 mins followed by TNFalpha injection and subsequent compound treatment once in every 12 hrs measured 24 hrs post TNFalpha injection; type: functional, organism-based; how it was run: as §4
Mus musculus [11] = experiment: Protection against TNFalpha-induced multiorgan damage in C57BL/6J mouse assessed as inhibition of TNFalpha-induced increase in IL-1beta level at 0.3 to 3 mg/kg, ip pretreated for 17 mins followed by TNFalpha injection and subsequent compound treatment once in every 12 hrs measured after 12 hrs; type: functional, organism-based; how it was run: as §4
[12] = Intrinsic clearance in mouse liver microsomes assessed per mg protein in presence of NADPH by LC-MS/MS analysis; type: ADME, microsome; settings: read-out: CLH
[13] = target: Voltage-gated inwardly rectifying potassium channel KCNH2 (Homo sapiens, UniProt Q12809); experiment: Inhibition of human ERG at 30 uM by manual patch clamp method
How it was run: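 Manual patch clamp on hERG channel, tested up to 30 μM.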

[14] = target: Indoleamine 2,3-dioxygenase 1 (Homo sapiens, UniProt P14902); experiment: Inhibition of recombinant human IDO expressed in Escherichia coli assessed as reduction in kynurenine production at 200 uM using L-tryptophan as substrate after 3 hrs by methylene blue dye based assay
How it was run: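 Reaction mix: 50 mM MES pH 6.5, 20 mM ascorbate, 2250 U/mL catalase, 10 μM methylene blue, 200 μM L-Trp, 100 nM recombinant IDO, 200 μM compound or DMSO. Incubated 37 °C for 3 h; kynurenine colour read at 321 nm.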

Mus musculus [15] = experiment: as §1, with “thymus” for “myocardium”, “mouse assessed as reduction in immune cell infiltration” for “mouse”; type: functional, organism-based; how it was run: as §2
Mus musculus [16] = experiment: Protection against TNFalpha-induced multiorgan damage in C57BL/6J mouse assessed as serum amylase level at 0.3 to 3 mg/kg, ip pretreated for 17 mins followed by TNFalpha injection and subsequent compound treatment once in every 12 hrs measured 24 hrs post TNFalpha injection; type: functional, organism-based; how it was run: as §4
Mus musculus [17] = experiment: Protection against TNFalpha-induced pancreas damage in C57BL/6J mouse at 0.3 to 3 mg/kg, ip pretreated for 17 mins followed by TNFalpha injection and subsequent compound treatment once in every 12 hrs measured 24 hrs post TNFalpha injection by hematoxylin and eosin staining based assay; type: functional, organism-based; how it was run: as §2
Mus musculus [18] = experiment: Protection against TNFalpha-induced mortality in C57BL/6J mouse assessed as survival rate at 6 mg/kg, ip administered as single dose 17 mins before TNFalpha injection measured every 30 mins up to 60 hrs post TNFalpha injection (reference value: 50%); type: functional
[19] = Half life in mouse liver microsomes in presence of NADPH by LC-MS/MS analysis; type: ADME, microsome
[20] = Half life in C57BL/6J mouse at 2 mg/kg, iv by LC-MS/MS analysis; type: ADME, organism-based; settings: in vivo; how it was run: as §3

Chain of Voltage-gated inwardly rectifying potassium channel KCNH2 (Q12809 whole entry): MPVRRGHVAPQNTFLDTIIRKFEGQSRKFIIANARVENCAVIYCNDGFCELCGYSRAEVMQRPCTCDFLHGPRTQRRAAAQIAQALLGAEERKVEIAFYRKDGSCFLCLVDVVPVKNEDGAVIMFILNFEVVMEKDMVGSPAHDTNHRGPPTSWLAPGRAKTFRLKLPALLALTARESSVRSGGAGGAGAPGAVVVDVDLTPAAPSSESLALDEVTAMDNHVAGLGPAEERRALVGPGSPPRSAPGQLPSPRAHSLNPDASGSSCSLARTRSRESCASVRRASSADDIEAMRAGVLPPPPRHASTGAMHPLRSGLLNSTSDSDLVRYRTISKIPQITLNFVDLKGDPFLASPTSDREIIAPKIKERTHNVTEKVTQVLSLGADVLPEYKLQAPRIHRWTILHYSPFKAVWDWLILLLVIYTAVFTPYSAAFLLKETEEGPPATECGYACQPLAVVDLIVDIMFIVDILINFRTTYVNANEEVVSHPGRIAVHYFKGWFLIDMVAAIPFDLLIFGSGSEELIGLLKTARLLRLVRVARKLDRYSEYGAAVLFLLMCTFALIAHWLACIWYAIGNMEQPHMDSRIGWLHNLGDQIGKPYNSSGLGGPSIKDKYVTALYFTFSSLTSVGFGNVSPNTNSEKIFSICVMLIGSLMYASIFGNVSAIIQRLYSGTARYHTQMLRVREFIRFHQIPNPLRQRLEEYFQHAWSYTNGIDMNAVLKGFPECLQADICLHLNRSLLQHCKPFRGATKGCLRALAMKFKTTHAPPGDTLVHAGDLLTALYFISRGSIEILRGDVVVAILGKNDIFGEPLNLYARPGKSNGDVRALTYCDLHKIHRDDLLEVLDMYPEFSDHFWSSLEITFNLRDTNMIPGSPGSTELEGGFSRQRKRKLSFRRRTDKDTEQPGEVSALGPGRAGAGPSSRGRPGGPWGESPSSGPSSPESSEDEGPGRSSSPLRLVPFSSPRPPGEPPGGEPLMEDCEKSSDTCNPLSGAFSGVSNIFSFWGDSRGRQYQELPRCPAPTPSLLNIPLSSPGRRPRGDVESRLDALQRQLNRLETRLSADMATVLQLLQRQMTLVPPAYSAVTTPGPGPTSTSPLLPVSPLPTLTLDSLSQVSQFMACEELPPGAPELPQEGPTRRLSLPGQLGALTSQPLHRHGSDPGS
Chain of Receptor-interacting serine/threonine-protein kinase 3 (Homo sapiens) (Q9Y572 whole entry, looked up): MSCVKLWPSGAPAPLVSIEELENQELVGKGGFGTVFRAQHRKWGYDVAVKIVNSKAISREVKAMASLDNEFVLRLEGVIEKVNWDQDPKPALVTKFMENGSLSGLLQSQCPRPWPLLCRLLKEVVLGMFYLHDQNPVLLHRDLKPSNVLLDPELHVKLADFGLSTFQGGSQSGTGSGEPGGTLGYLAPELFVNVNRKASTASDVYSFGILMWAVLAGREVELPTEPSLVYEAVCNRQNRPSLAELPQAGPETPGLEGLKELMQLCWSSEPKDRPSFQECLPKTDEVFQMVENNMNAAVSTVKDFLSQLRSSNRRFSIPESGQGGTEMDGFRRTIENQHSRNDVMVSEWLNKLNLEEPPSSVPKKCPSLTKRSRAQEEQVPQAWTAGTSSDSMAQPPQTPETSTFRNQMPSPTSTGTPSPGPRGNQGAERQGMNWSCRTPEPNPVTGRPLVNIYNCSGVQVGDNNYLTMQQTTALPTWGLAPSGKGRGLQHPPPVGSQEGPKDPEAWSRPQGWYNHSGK
Chain of Indoleamine 2,3-dioxygenase 1 (P14902 whole entry): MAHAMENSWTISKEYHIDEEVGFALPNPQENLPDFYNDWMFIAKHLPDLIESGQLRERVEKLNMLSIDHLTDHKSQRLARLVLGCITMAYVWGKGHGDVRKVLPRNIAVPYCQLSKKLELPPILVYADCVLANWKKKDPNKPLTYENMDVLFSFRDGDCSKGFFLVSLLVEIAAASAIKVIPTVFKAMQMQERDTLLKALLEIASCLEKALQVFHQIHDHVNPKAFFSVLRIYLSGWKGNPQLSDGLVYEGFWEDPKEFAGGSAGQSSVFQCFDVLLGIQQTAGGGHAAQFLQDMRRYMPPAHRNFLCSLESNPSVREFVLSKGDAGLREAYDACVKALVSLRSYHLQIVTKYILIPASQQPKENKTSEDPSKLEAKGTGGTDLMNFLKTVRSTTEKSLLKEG

For `CCC(C)(C)C(=O)N(O)Cc1ccccc1`, the inhibition [1] was “Active”, the Activity (Mus musculus [2]) was “Active” and the Papp B→A [3] was greater than 30 ×10⁻⁶ cm/s. For the same compound, the bioavailability [4] was 100%, the inhibition [5] was “Active” and the bioavailability [6] was 22%. For the same compound, the Activity (Mus musculus [7]) was “Active”, the Activity (Mus musculus [8]) was “Active” and the Drug uptake (Brain) was “Active”. The survival at 3 mg/kg (Mus musculus [9]) was 100%, the Activity (Mus musculus [10]) was “Active” and the inhibition (Mus musculus [11]) was “Active”. The microsomal CLint [12] was 19.5 µL/min/mg, the “inhibition (INH)” value [13] was “Not Active” and the “inhibition (INH)” value [14] was “Not Active”. The Activity (Mus musculus [15]) was “Active”, the Activity (Mus musculus [16]) was “Active” and the Activity (Mus musculus [17]) was “Active”. It also gave a survival at 6 mg/kg (Mus musculus [18]) of 100%, a half-life [19] of 0.592 h and a half-life [20] of 3.1 h.
